Published values from different studies.
Protocols differ between the studies behind these lines.
Target: MAP kinase-interacting serine/threonine-protein kinase 2 (MKNK2, Homo sapiens, UniProt Q9HBH9)

| Compound | assay | conditions | quantity | value |
| --- | --- | --- | --- | --- |
| COc1ccc2oc(-c3ccc4nc(N)oc4c3)c/c(=N\c3ccccc3NC(=O)CCN)c2c1 | binding | 1 µM | remaining binding | 93% |
| C=CC(=O)N1CCC([C@@H]2CCNc3c(C(N)=O)c(-c4ccc(Oc5ccccc5)cc4)nn32)CC1 | enzyme activity, inhibitor | 1 µM | inhibition | 22% |
| C1=C/COCc2cc(ccc2OCCN2CCCC2)Nc2nccc(n2)-c2cccc(c2)COC/1 | binding | 0.1 µM | remaining binding | 59% |
| CN1CCN(C(=O)c2ccc(NC(=O)Nc3ccc(N(C)c4ccnc(Nc5ccc(CS(C)(=O)=O)cc5)n4)cc3)cc2)CC1 | binding, competition with immobilised ligand | 1 µM | remaining binding | 4.2% |
| CCCCC(=O)Nc1ccc(-c2ccc3ncn(CCC)c(=O)c3c2)cn1 | binding, competition with immobilised ligand | 0.5 µM | remaining binding | 100% |
| CC(C)S(=O)(=O)c1ccc2nccc(Nc3ccc4sc(C5CCCC5)nc4c3)c2c1 | enzyme activity, inhibitor | 1 µM | activity vs control | 101% |
| CO[C@@H]1[C@H](N(C)C(=O)c2ccccc2)C[C@H]2O[C@]1(C)n1c3ccccc3c3c4c(c5c6ccccc6n2c5c31)C(=O)NC4 | enzyme activity, inhibitor | 1 µM | inhibition | 30% |
| Cc1ccc(NC(=O)c2ccnc(C(F)(F)F)c2)cc1-c1cc(OCCO)nc(N2CCOCC2)c1 | binding, competition with immobilised ligand | 1 µM | remaining binding | 79% |
| N#Cc1ccc(NC(=O)Nc2ccccc2)cc1 | cell-free assay, competition with immobilised ligand | 25 µM | remaining binding | 46% |
